Broadly, the viability is a read-out of living cells in per cent, often relative to untreated cells. The inhibition is the relative decrease from the control value, in per cent.

The structures appear in SMILES notation. The source made the active and inactive calls. Unless noted, no stated cut-off is given here; in the data, active means inhibition above about 30%; inactive means the rest.

Assay [1] can be described thus: Her2 expression decrease, cell viability multiplex – SKBR3 breast tumor cells, AlphaScreen, ATP viability, primary screen (AID 461;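 active means Her2 level under about 52% in both replicate screens, with viability over 70% of control, limit read from the data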;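 on Her2 level: lower value means less Her2 protein in the cells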;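 on viability: percent of carrier control wells set as 100% viability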). The note with it: SKBR3 Her2 protein level, 18-24 h, measured here: SKBR3 viability, ATP luminescence, at 10 µM. For orientation: In Alpha technology, singlet oxygen from a donor bead excites a nearby acceptor bead.
The target of assay [2] is Receptor tyrosine-protein kinase erbB-2 (Homo sapiens) (UniProt P04626). The assay is described as above. The note with it: 18-24 h, at 10 µM, stronger effect = lower value.
Sequence of Receptor tyrosine-protein kinase erbB-2 (Homo sapiens) (P04626 whole entry, looked up): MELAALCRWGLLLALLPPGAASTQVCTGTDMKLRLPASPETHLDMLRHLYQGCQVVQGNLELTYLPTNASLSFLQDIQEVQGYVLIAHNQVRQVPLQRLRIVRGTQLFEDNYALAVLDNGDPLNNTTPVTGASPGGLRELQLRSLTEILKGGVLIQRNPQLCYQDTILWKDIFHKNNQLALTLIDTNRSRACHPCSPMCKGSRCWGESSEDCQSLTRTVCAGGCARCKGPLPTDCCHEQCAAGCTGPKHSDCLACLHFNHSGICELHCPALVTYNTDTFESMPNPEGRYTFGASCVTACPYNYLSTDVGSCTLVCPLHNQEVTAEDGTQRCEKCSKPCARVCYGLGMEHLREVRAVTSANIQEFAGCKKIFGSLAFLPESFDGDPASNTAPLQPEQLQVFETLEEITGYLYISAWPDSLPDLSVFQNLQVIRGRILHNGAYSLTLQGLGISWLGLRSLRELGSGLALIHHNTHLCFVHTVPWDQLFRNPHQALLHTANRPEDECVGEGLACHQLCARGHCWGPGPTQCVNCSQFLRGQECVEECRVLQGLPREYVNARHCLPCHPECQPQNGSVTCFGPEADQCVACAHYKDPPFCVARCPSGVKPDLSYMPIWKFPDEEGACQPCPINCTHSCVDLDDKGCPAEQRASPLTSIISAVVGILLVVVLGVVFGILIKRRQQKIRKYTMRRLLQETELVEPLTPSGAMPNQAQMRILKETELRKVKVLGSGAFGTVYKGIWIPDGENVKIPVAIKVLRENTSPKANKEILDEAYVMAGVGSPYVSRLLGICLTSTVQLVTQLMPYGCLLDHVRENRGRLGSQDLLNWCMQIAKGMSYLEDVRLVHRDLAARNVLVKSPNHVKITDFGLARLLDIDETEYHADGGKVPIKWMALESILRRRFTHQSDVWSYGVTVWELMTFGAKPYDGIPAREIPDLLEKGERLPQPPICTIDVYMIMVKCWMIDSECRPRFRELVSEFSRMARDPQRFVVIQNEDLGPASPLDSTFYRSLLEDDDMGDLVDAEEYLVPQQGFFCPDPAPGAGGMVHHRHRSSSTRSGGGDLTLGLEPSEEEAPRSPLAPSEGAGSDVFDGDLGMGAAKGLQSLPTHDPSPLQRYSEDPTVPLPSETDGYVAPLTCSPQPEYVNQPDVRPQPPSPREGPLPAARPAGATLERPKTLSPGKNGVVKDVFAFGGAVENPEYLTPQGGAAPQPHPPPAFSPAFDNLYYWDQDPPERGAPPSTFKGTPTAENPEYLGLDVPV
Assay [3] in a line: reduced viability of SK-BR-3 breast cancer cells – cell-based, 24 h, human, pilot screen (AID 572;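 active means viability at or below 10% of carrier control in both of two separate runs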;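 further: compound exposure lasted between 18 and 24 h rather than exactly 24 h; 100% = carrier-treated control wells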). The following applies: SK-BR-3 viability, CellTiter-Glo luminescence, at 10 µM, stronger effect = lower value. Background: In ATP-based viability assays light output follows the ATP content of the culture.
The nature of assay [4]: HUVEC growth inhibition – cell-based, human, primary screen (AID 575;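 active means viability at or below 30% in both replicate assays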;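 further: 100% = median of untreated cell wells with 0.1% DMSO on each plate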). The following applies: HUVEC proliferation, CellTiter-Glo luminescence, 72 h; at 10 µM; stronger effect = lower value. In a few lines:
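System: primary human umbilical vein endothelial cells; Quantity: 1250 endothelial cells in each well; Buffer or medium: supplemented EBM, 2% fetal bovine serum; Doses: one dose, 10 µM final, 0.1% DMSO; Incubation: 72 h compound incubation; Technique: ATP-based CellTiter-Glo luminescent read; Evaluation: percent of median DMSO-control luminescence; Controls: vehicle and MePR control wells.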

A short description of assay [5]: H69AR cell proliferation blockers – human, duplicate replicates, primary screen (AID 580;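 active means viability at or under a set limit in both replicates, limit being median viability minus 3 SD, cut at about 48% in these data, passing the limit was not always enough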;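 further: 100% = mean luminescence of untreated wells and 0% = no signal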). The following applies: H69AR lung tumor cells viability, ATP luminescence, 72 h; at 10 µM; stronger effect = lower value.
A short description of assay [6]: MRP1 drug-resistance reversers in H69AR cells – cell-based, doxorubicin co-treatment, pilot screen (AID 601;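 active means viability loss from added drug above about 55%, and viability with drug at most 40%, in both replicates, limit read from the data, passing the limit was not always enough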). The following applies: CellTiter-Glo, 72 h, at 10 µM; for differential viability (reversal): stronger effect = higher value.
Assay [7] in a line: yeast transport mutant growth inhibition pilot in 384-well plates, post-Golgi transport modulator project (AID 636; in the data active means inhibition above about 31%). The following applies: absorbance 615 nm, about 18 h, stronger effect = higher value.
Assay [8] is described as follows: growth suppression of yeast trafficking mutant, preliminary HTS, modulators of trafficking downstream of Golgi apparatus project, 1536-format plate, OD 615 nm (AID 637). The following applies: yeast transport mutant growth, absorbance 615 nm, 18 h; stronger effect = higher value.
[9] abbreviates: H69AR cells + 2 uM doxorubicin, measured here: viability with 2 uM doxorubicin, stronger effect = lower value.
Where [10] appears, read: H69AR cells, compound alone cytotoxicity.

For the compound `COCCNC(=O)C(c1ccc(C)o1)N(Cc1ccc(OC)cc1)C(=O)Cn1nnc2ccccc21` (stereo not given), the viability in assay [1] was 102%; in assay [3], 102% (inactive); in assay [4] it was 102% (inactive); in assay [5] it was 97.8% (inactive); in assay [6] (setting [9]), 104%; in assay [6] (setting [10]), 97.8%. The Her2 level in assay [2] is 98% (inactive). Further, the differential viability (reversal) in assay [6] (H69AR cells + 2 uM doxorubicin) is -6.28% (inactive). The inhibition in assay [7] is -0.53% (inactive); in assay [8], -0.82% (inactive).
For the compound `CC1C(c2ccccc2)N(C)CCC12NC(=O)NC2=O` (stereo not given), the viability is 89% in assay [1]; 89% (inactive) in assay [3]; 96.9% (inactive) in assay [4]; 98.2% (inactive) in assay [5]; 85.2% in assay [6] (setting [9]); 98.2% in assay [6] (setting [10]). In addition, in assay [2], the Her2 level is 95.5% (inactive). Moreover, the differential viability (reversal) in assay [6] (H69AR cells + 2 uM doxorubicin) is 13% (inactive). Besides, the figures for the inhibition in assay [7] and in assay [8] were -5.33% (inactive) and -9.02% (inactive), respectively.
With `Cc1ccc(CNC(=O)C2CCCN(S(=O)(=O)c3cccnc3)C2)cc1` (stereo not given), the viability is 92.5% in assay [1]; 92.5% (inactive) in assay [3]; 104% (inactive) in assay [4]; 99.6% (inactive) in assay [5]; 89% in assay [6] (setting [9]); 99.6% in assay [6] (setting [10]). Further, the Her2 level in assay [2] was 109% (inactive). Besides, the differential viability (reversal) in assay [6] (H69AR cells + 2 uM doxorubicin) was 10.6% (inactive). Besides, the inhibition in assay [7] was -0.26% (inactive); in assay [8] it was -4.18% (inactive).
Take `COc1ccccc1Nc1ncnc2c1cnn2-c1cccc(C)c1`: the viability in assay [1] is 94.5%; in assay [3], 94.5% (inactive); in assay [4], 87.7% (inactive); in assay [5], 95.4% (inactive); in assay [6] (setting [9]) it was 84.5%; in assay [6] (setting [10]), 95.4%. In addition, the Her2 level in assay [2] is 88.5% (inactive). In assay [6] (H69AR cells + 2 uM doxorubicin), the differential viability (reversal) is 10.9% (inactive). The inhibition in assay [7] is -5.33% (inactive); in assay [8], -8.71% (inactive).
Regarding `CCOC(=O)CC1(CC(=O)OCC)NC(=O)c2c(C)sc(C(=O)OCC)c2N1`, the viability in assay [1] is 92%; in assay [3], 92% (inactive); in assay [4], 71.4% (inactive); in assay [5], 101% (inactive); in assay [6] (setting [9]) it was 95.3%; in assay [6] (setting [10]), 101%. Also, the Her2 level in assay [2] was 93% (inactive). In addition, the differential viability (reversal) in assay [6] (H69AR cells + 2 uM doxorubicin) was 5.26% (inactive). For the same compound, the inhibition is -1.05% (inactive) in assay [7] and 6.39% (inactive) in assay [8].
Take `CCc1[nH]nc2c1C(c1cccc(OC(=O)N3CCOCC3)c1)C(C#N)=C(N)O2` (stereo not given): the viability in assay [1] was 133%; in assay [3], 133% (inactive); in assay [4], 103% (inactive); in assay [5], 89.5% (inactive); in assay [6] (setting [9]) it was 98.8%; in assay [6] (setting [10]) it was 89.5%. In addition, in assay [2], the Her2 level is 124% (inactive). Further, the differential viability (reversal) in assay [6] (H69AR cells + 2 uM doxorubicin) is -9.21% (inactive). Besides, the inhibition in assay [7] was -3.42% (inactive); in assay [8], 0.95% (inactive).
On to `O=C(CSc1nnnn1Cc1ccccc1)Nc1ccc2c(c1)OCO2`, for which the viability in assay [1] is 114%; in assay [3], 114% (inactive); in assay [4] it was 90.3% (inactive); in assay [5], 108% (inactive); in assay [6] (setting [9]) it was 89.5%; in assay [6] (setting [10]) it was 108%. Further, the Her2 level in assay [2] is 108% (inactive). In addition, the differential viability (reversal) in assay [6] (H69AR cells + 2 uM doxorubicin) was 18.2% (inactive). Besides, the inhibition in assay [7] was -5.54% (inactive); in assay [8], -3.17% (inactive).
As for `COc1ccc(OC)c(-c2nnc(SCC(=O)NC3CCCCC3)o2)c1`, the viability in assay [1] is 93.5%; in assay [3] it was 93.5% (inactive); in assay [4], 96.2% (inactive); in assay [5], 98.5% (inactive); in assay [6] (setting [9]), 92.2%; in assay [6] (setting [10]), 98.5%. For the same compound, in assay [2], the Her2 level is 99.5% (inactive). Besides, in assay [6] (H69AR cells + 2 uM doxorubicin), the differential viability (reversal) is 6.21% (inactive). For the same compound, the inhibition was 0% (inactive) in assay [7] and -13.4% (inactive) in assay [8].
On to `CCOC(=O)c1cc2cc(F)ccc2nc1C`, for which the viability in assay [1] is 103%; in assay [3], 103% (inactive); in assay [4] it was 120% (inactive); in assay [5], 108% (inactive); in assay [6] (setting [9]), 87.1%; in assay [6] (setting [10]), 108%. Besides, the Her2 level in assay [2] is 112% (inactive). The differential viability (reversal) in assay [6] (H69AR cells + 2 uM doxorubicin) is 20.9% (inactive). The inhibition in assay [7] was -0.93% (inactive); in assay [8], -5.9% (inactive).
In the case of `Cc1cc2c(=O)n(Cc3ccco3)c(SCC(=O)NCc3ccco3)nc2s1`, the viability is 100% in assay [1]; 100% (inactive) in assay [3]; 93.7% (inactive) in assay [4]; 81.2% (inactive) in assay [5]; 76.4% in assay [6] (setting [9]); 81.2% in assay [6] (setting [10]). Also, the Her2 level in assay [2] is 88% (inactive). Moreover, the differential viability (reversal) in assay [6] (H69AR cells + 2 uM doxorubicin) was 4.87% (inactive). The inhibition was -4% (inactive) in assay [7] and 1.9% (inactive) in assay [8].
With `COc1ccc(C2C3=C(CC(C)(C)CC3=O)Oc3ncn4nc(-c5cccnc5)nc4c32)cc1` (stereo not given), the viability in assay [1] is 96%; in assay [3] it was 96% (inactive); in assay [4], 108% (inactive); in assay [5], 105% (inactive); in assay [6] (setting [9]), 90.9%; in assay [6] (setting [10]), 105%. For the same compound, the Her2 level in assay [2] is 84.5% (inactive). Further, in assay [6] (H69AR cells + 2 uM doxorubicin), the differential viability (reversal) is 14.3% (inactive). Further, the inhibition was -9.05% (inactive) in assay [7] and 0% (inactive) in assay [8].
For the compound `CCN(CC)C(=O)CSc1nc2ccc(NC(=O)CSc3nccn3C)cc2s1`, the viability is 88.5% in assay [1]; 88.5% (inactive) in assay [3]; 68.2% (inactive) in assay [4]; 91% (inactive) in assay [5]; 84.8% in assay [6] (setting [9]); 91% in assay [6] (setting [10]). For the same compound, the Her2 level in assay [2] is 93.5% (inactive). Also, the differential viability (reversal) in assay [6] (H69AR cells + 2 uM doxorubicin) was 6.22% (inactive). Besides, the inhibition was -4.47% (inactive) in assay [7] and -1.45% (inactive) in assay [8].
Turning to `COCCNC(=O)CC(NS(=O)(=O)c1ccc(NC(C)=O)cc1)C(C)C` (stereo not given), the viability in assay [1] was 97%; in assay [3], 97% (inactive); in assay [4], 81.2% (inactive); in assay [5], 95.1% (inactive); in assay [6] (setting [9]), 83.7%; in assay [6] (setting [10]) it was 95.1%. Further, the Her2 level in assay [2] is 122% (inactive). In assay [6] (H69AR cells + 2 uM doxorubicin), the differential viability (reversal) is 11.4% (inactive). For the same compound, the inhibition in assay [7] is -4.74% (inactive); in assay [8], 5% (inactive).
For `CC1(C)CC(CCNC(=O)c2ccco2)CC(C)(C)N1`, the viability in assay [1] was 106%; in assay [3] it was 106% (inactive); in assay [4] it was 84.2% (inactive); in assay [5] it was 98.8% (inactive); in assay [6] (setting [9]), 95.8%; in assay [6] (setting [10]), 98.8%. Further, in assay [2], the Her2 level is 92% (inactive). Moreover, the differential viability (reversal) in assay [6] (H69AR cells + 2 uM doxorubicin) was 2.95% (inactive). In addition, the inhibition was -3.73% (inactive) in assay [7] and -4.76% (inactive) in assay [8].

(Values after PubChem BioAssay.)
